Measurements of several laboratories.
Each line is one published result; the experiments were not run side by side.
TEK: Angiopoietin-1 receptor (TEK, Homo sapiens, UniProt Q02763)
ALK: ALK tyrosine kinase receptor (ALK, Homo sapiens, UniProt Q9UM73)
PDE1A: Dual specificity calcium/calmodulin-dependent 3',5'-cyclic nucleotide phosphodiesterase 1A (PDE1A, Homo sapiens, UniProt P54750)
SIRT6: NAD-dependent protein deacylase sirtuin-6 (SIRT6, Homo sapiens, UniProt Q8N6T7)
CCR5: C-C chemokine receptor type 5 (CCR5, Homo sapiens, UniProt P51681)

Compound | target | assay | test system | conditions | IC50 [nM]
Cc1ccc(C(=O)Nc2ccc(Oc3cc4cnn(C)c4cc3-c3cn[nH]c3)c(F)c2)c(=O)n1-c1ccc(F)cc1 | TEK | cell growth or viability, ATP luminescence | – | – | 63
Cc1cc(-c2cccc(C(C)(C)C)c2)[nH]n1 | ALK | enzyme activity, inhibitor, TR-FRET | – | – | 270000
CN1C(=O)c2c(nn(Cc3ccc(-c4cccc(F)n4)cc3)c2Nc2ccccc2)N2C1=N[C@@H]1CCC[C@@H]12 | PDE1A | enzyme activity, inhibitor, radiometric | – | – | 0.031
NC(=O)c1ccc(C(=O)NOCc2cc(Cl)cc(Cl)c2)cc1 | SIRT6 | enzyme activity, inhibitor, fluorescence | – | – | 2970
CN(Cc1ccc(NC(=O)C2=Cc3cc(-c4ccc(OCCCF)cc4)ccc3CCC2)cc1)C1CCOCC1 | CCR5 | ligand displacement, radioligand | – | cell membranes | 2700
NC(=O)c1ccc(C(=O)NOCc2cccc3ccccc23)cc1 | SIRT6 | enzyme activity, inhibitor, fluorescence | – | – | 2890
COc1ccc(-c2ccc3[nH]c4ncc(C=Cc5ccccc5)cc4c3c2)cc1 | ALK | enzyme activity, inhibitor, ELISA | – | – | 1200
COc1cc(C[C@H]2C(=O)OC[C@@H]2Cc2ccc(OC)c(OC)c2)ccc1O | PDE1A | enzyme activity, inhibitor | – | – | > 20000
NC(=O)c1ccc(C(=O)NOCc2cccc(-c3ccccc3)c2)cc1 | SIRT6 | enzyme activity, inhibitor, fluorescence | – | – | 3340
Cc1cc(-c2cccc(S(C)(=O)=O)c2)[nH]n1 | ALK | enzyme activity, inhibitor, TR-FRET | – | – | 120000
NC(=O)c1ccc(C(=O)NOCc2ccc(-c3ccccc3)cc2)cc1 | SIRT6 | enzyme activity, inhibitor, fluorescence | – | – | 2560
CSc1ccc(/C=C2/C(C)=C(CC(=O)O)c3cc(F)ccc32)cc1 | PDE1A | enzyme activity, inhibitor | – | – | > 100000
CCS(=O)(=O)Nc1ccc(C(=O)NC2CC3CCC2C3)cc1 (stereo not drawn) | Pantothenate kinase 1 (Homo sapiens, UniProt Q8TE04) | enzyme activity, inhibitor, ATP luminescence | – | – | 270
CN(Cc1ccc(NC(=O)C2=Cc3cc(-c4ccc(OCCCCCCCF)cc4)ccc3CCC2)cc1)C1CCOCC1 | CCR5 | ligand displacement, radioligand | – | cell membranes | 3600
COc1cc(/C=N/n2c(C)nc3ccc(Br)cc3c2=O)ccc1OCc1ccc(Cl)cc1 | Cathepsin B (CTSB, Homo sapiens, UniProt P07858) | enzyme activity, inhibitor | – | – | 45800
CN(C)CCC=C1c2ccccc2CCc2ccccc21 | Multidrug and toxin extrusion protein 1 (SLC47A1, Homo sapiens, UniProt Q96FL8) | transporter uptake, inhibitor, radiometric | HEK293 | 5 min | 29600
NC(=O)c1ccc(C(=O)NOCc2ccc(Sc3ccc(Cl)cc3)c(C(F)(F)F)c2)cc1 | SIRT6 | enzyme activity, inhibitor, fluorescence | – | – | 1510
CNC(=O)c1cc2c(Oc3ccc(NC(=O)C4(C(=O)Nc5ccc(F)cc5)CC4)cc3)ccnc2cc1OC | TEK | enzyme activity, inhibitor, radiometric | – | – | 32
COc1ccc2c(Oc3ccc4c(C(=O)Nc5ccccc5N)cccc4c3)ccnc2c1 | Vascular endothelial growth factor receptor 3 (FLT4, Homo sapiens, UniProt P35916) | enzyme activity, inhibitor | – | – | 9
COc1ccc(CONC(=O)c2ccc(C(N)=O)cc2)cc1 | SIRT6 | enzyme activity, inhibitor, fluorescence | – | – | 7490
Nc1nonc1-n1cc(C(=O)N/N=C/c2cccc(O)c2O)nn1 | SIRT6 | enzyme activity, inhibitor, fluorescence | – | – | 13800
